Legend:
NCI-H460 = assay: Antiproliferative activity against human NCI-H460 cells after 48 hrs by MTT assay; format: functional, cell-based; settings: NCI-H460, 48 h
Procedure, shortened: (§1)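 MTT read-out of antiproliferative activity across cancer lines HepG-2, NCI-H460, MGC-803, A549 and MG-63 and normal liver line HL-7702. IC50 given as mean ± S.D. of three separate experiments, each run in triplicate.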

[1] = Inhibition of TNF-alpha induced NF-kappaB activation in human A549 cells after 7 hrs by Bright-Glo luciferase reporter gene assay; format: cell-based; settings: Homo sapiens, A549, 7 h; read-out: IC50
Procedure, shortened: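 A549 cells transiently cotransfected with an NF-κB-Luc reporter and stimulated with TNF-α. Luciferase read-out of inhibition gives IC50, the mean of at least three independent experiments each with triplicates.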

[2] = Growth inhibition of cisplatin-resistant human SKOV3/DDP cells after 48 hrs by MTT assay; format: functional; settings: SK-OV-3, 48 h
Procedure, shortened: (§2)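 MTT growth inhibition in the paired ovarian lines, cisplatin-sensitive SK-OV-3 and cisplatin-resistant SK-OV-3/CDDP. IC50 given as mean ± S.D. of three separate experiments, each in triplicate.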

[3] = Selectivity ratio of IC50 for cisplatin-resistant human SKOV3/DDP cells to IC50 for cisplatin sensitive human SKOV3 cells; format: functional
Procedure, shortened: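 IC50 determined in resistant SK-OV-3/CDDP cells divided by IC50 in parental SK-OV-3 cells. Each IC50 by MTT, three separate experiments each in triplicate.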

SK-OV-3 = assay: Growth inhibition of cisplatin sensitive human SKOV3 cells after 48 hrs by MTT assay; format: functional, cell-based; settings: SK-OV-3, 48 h; procedure, shortened: as §2
MGC-803 = assay: Antiproliferative activity against human MGC803 cells after 48 hrs by MTT assay; format: functional, cell-based; settings: MGC-803, 48 h; procedure, shortened: as §1
HepG2 = assay: Antiproliferative activity against human HepG2 cells after 48 hrs by MTT assay; format: functional, cell-based; settings: HepG2, 48 h; procedure, shortened: as §1
A549 = assay: Antiproliferative activity against human A549 cells after 48 hrs by MTT assay; format: functional, cell-based; settings: A549, 48 h; procedure, shortened: as §1
MG-63 = assay: Antiproliferative activity against human MG63 cells after 48 hrs by MTT assay; format: functional, cell-based; settings: MG-63, 48 h; procedure, shortened: as §1
L02 = assay: Antiproliferative activity against human HL-7702 cells after 48 hrs by MTT assay; format: functional, cell-based; settings: L02, 48 h; procedure, shortened: as §1

| Structure (SMILES) | IC50 (NCI-H460) [µM] | IC50 [1] [µM] | IC50 [2] [µM] | Ratio IC50 [3] | IC50 (SK-OV-3) [µM] | IC50 (MGC-803) [µM] | IC50 (HepG2) [µM] | IC50 (A549) [µM] | IC50 (MG-63) [µM] | IC50 (L02) [µM] |
| --- | --- | --- | --- | --- | --- | --- | --- | --- | --- | --- |
| CCOP(=O)(OCC)C(Nc1ccc(CC(=O)NCCCNC(=O)[C@@]2(C)CC[C@]3(C)CC[C@]4(C)C(=CC(=O)[C@@H]5[C@@]6(C)CC[C@H](OC(C)=O)C(C)(C)[C@@H]6CC[C@]54C)[C@@H]3C2)cc1)c1ccc(F)cc1 (stereo partly drawn) | 14.9 | 3.01 | 13.4 | 1.32 | 10.1 | 16.3 | 15.3 | 15 | 13.7 | > 50 |
| CC1(C)[C@@H](O)CC[C@]2(C)[C@H]3C(=O)C=C4[C@@H]5C[C@@](C)(C(=O)O)CC[C@]5(C)CC[C@@]4(C)[C@]3(C)CC[C@@H]12 [ENOXOLONE] | 37.6 | > 30 | 49.4 | 1.08 | 45.6 | > 50 | 44.5 | 36.1 | > 50 | > 50 |
| CCOP(=O)(OCC)C(Nc1ccc(CC(=O)NCCCNC(=O)[C@@]2(C)CC[C@]3(C)CC[C@]4(C)C(=CC(=O)[C@@H]5[C@@]6(C)CC[C@H](OC(C)=O)C(C)(C)[C@@H]6CC[C@]54C)[C@@H]3C2)cc1)c1ccc(OC)cc1 (stereo partly drawn) | 18.8 | 5.03 |  |  |  | 18.2 | 19.3 | 19.3 | 19.1 | > 50 |
| CCOP(=O)(OCC)C(Nc1ccc(CC(=O)NCCCCNC(=O)[C@@]2(C)CC[C@]3(C)CC[C@]4(C)C(=CC(=O)[C@@H]5[C@@]6(C)CC[C@H](O)C(C)(C)[C@@H]6CC[C@]54C)[C@@H]3C2)cc1)c1ccc(OC)cc1 (stereo partly drawn) | 24 | 13.1 |  |  |  | 22.2 | 32.2 | 25.2 | 17.2 | > 50 |
| CCOP(=O)(OCC)C(Nc1ccc(CC(=O)NCCCNC(=O)[C@@]2(C)CC[C@]3(C)CC[C@]4(C)C(=CC(=O)[C@@H]5[C@@]6(C)CC[C@H](O)C(C)(C)[C@@H]6CC[C@]54C)[C@@H]3C2)cc1)c1ccc(OC)cc1 (stereo partly drawn) | 29.4 | 17.1 |  |  |  | 25.7 | 36.8 | 23.1 | 23.6 | > 50 |
| CCOP(=O)(OCC)C(Nc1ccc(CC(=O)NCCCCNC(=O)[C@@]2(C)CC[C@]3(C)CC[C@]4(C)C(=CC(=O)[C@@H]5[C@@]6(C)CC[C@H](OC(C)=O)C(C)(C)[C@@H]6CC[C@]54C)[C@@H]3C2)cc1)c1cccc(F)c1 (stereo partly drawn) | 28.2 | 27.4 |  |  |  | 21 | 21.3 | 26.4 | 22.8 | > 50 |

Source: ChEMBL document CHEMBL4382268, “Glycyrrhetinic acid derivatives containing aminophosphonate ester species as multidrug resistance reversers that block the NF-κB pathway and cell proliferation” (Bioorg Med Chem Lett, 2018)
